Published values from different studies.
Compare with care: the assays were run in different laboratories.
Genome polyprotein protease: Genome polyprotein, protease (ZIKV, UniProt A0A024B7W1)
Adra1a: Alpha-1A adrenergic receptor (Adra1a, Rattus norvegicus, UniProt P43140)
CTSB: Cathepsin B (CTSB, Homo sapiens, UniProt P07858)
CCR2: C-C chemokine receptor type 2 (CCR2, Homo sapiens, UniProt P41597)
USP14: Ubiquitin carboxyl-terminal hydrolase 14 (USP14, Homo sapiens, UniProt P54578)

OC(CCN1CC=C(c2ccc(F)cc2)CC1)c1ccc(F)c2ccccc12 (stereo not shown)
inhibition (Plasmepsin II (Plasmodium falciparum, UniProt P46925); enzyme activity; inhibitor; 5 µM): 18%

Oc1cccc(O)c1O
inhibition (Genome polyprotein protease; enzyme activity; inhibitor; FRET; 100 µM; pH 7): 11%

CC(C)Cn1cnc2c(N)nc3ccccc3c21
inhibition (Adra1a; ligand displacement; radioligand; 10 µM): 65%

COc1cc(Nc2ncc(F)c(Nc3ccc4c(n3)NC(=O)C(C)(C)O4)n2)cc(OC)c1OC
inhibition (SNF-related serine/threonine-protein kinase (SNRK, Homo sapiens, UniProt Q9NRH2); binding; 10 µM): 7%

N=C(N)c1ccc2cc(OC(=O)c3ccc(N=C(N)N)cc3)ccc2c1
inhibition (CTSB; enzyme activity; inhibitor; 10 µM): 48%

O=c1c(O)c(-c2ccc(O)c(O)c2)oc2cc(O)cc(O)c12
inhibition (Genome polyprotein protease; enzyme activity; inhibitor; FRET; 100 µM; pH 7): 37%

CN(C)C(=O)COC(=O)Cc1ccc(OC(=O)c2ccc(NC(=N)N)cc2)cc1
inhibition (CTSB; enzyme activity; inhibitor; 10 µM): 0%

Cc1ncc(C)n2nc(/C=C/c3nc(N4CCCC4)cc(N4CCOCC4)n3)nc12
inhibition (CCR2; cell-free assay; 10 µM): 10%

C#Cc1n[nH]c2c(-c3cn([C@@H](C)c4ccccc4)c(=O)[nH]c3=O)cc(F)cc12
inhibition (Cyclin-dependent kinase 2, with cyclin E1 (CDK2, Homo sapiens, UniProt P24941); enzyme activity; inhibitor; 0.1 µM): -4.8%

Cn1cc(-c2cc(F)cc(N3CCn4c(cc5c4CCCC5)C3=O)c2CO)cc(Nc2ccc(N3CCN(C4COC4)CC3)cn2)c1=O
inhibition (MAP kinase-activated protein kinase 3 (MAPKAPK3, Homo sapiens, UniProt Q16644); enzyme activity; inhibitor; 0.1 µM): 9%

N#Cc1ccc(NCCNCC(=O)N2N=CCC2C#N)nc1 (stereo not shown)
inhibition (Dipeptidyl peptidase 9 (DPP9, Homo sapiens, UniProt Q86TI2); enzyme activity; inhibitor; 0.1 µM): 0%

Cn1c(=O)c2ncnnc2n(C)c1=O
inhibition (USP14; enzyme activity; inhibitor; 17 µM): 96%

c1ccc(C(NCCNC(c2ccccc2)c2ccccc2)c2ccccc2)cc1
inhibition (Voltage-dependent N-type calcium channel subunit alpha-1B (Cacna1b, Rattus norvegicus, UniProt Q02294); cell-free assay; 10 µM): -6%

O=c1c(O)c(-c2ccc(O)c(O)c2)oc2cc(O)cc(O)c12
inhibition (Genome polyprotein protease; enzyme activity; inhibitor; 200 µM; pH 8.5): 100%

Cn1c(=O)c2c(ncn2C)n(C)c1=O
inhibition (Genome polyprotein protease; enzyme activity; inhibitor; FRET; 100 µM; pH 7): 6%

Cn1cc(-c2cccc(N3CCc4c(sc5c4CC(C)(C)C5)C3=O)c2CO)cc(Nc2ccncn2)c1=O
inhibition (Cyclin-dependent kinase 8, with cyclin C (CDK8, Homo sapiens, UniProt P49336); enzyme activity; inhibitor; 1 µM): -1%

CCOC(=O)c1ccc(OC(=O)CCCCCNC(=N)N)cc1
inhibition (USP14; enzyme activity; inhibitor; 10 µM): 1%

O=c1c(O)c(-c2cc(O)c(O)c(O)c2)oc2cc(O)cc(O)c12
inhibition (Genome polyprotein protease; enzyme activity; inhibitor; FRET; 100 µM; pH 7): 88%

O=C1N=C(N2CCCCN2)S/C1=C\c1ccc(F)cc1O
inhibition (5-hydroxytryptamine receptor 6 (HTR6, Homo sapiens, UniProt P50406); ligand displacement; radioligand; 10 µM): < 10%

C[C@@H]1O[C@@H](O[C@H]2[C@H](Oc3cc(O)c4c(c3)O[C@H](c3ccc(O)cc3)CC4=O)O[C@H](CO)[C@@H](O)[C@@H]2O)[C@H](O)[C@H](O)[C@H]1O
inhibition (Genome polyprotein protease; enzyme activity; inhibitor; FRET; 100 µM; pH 7): 12.5%

C#Cc1n[nH]c2c(-c3cn(C(C)c4ccccn4)c(=O)[nH]c3=O)cc(F)cc12 (stereo not shown)
inhibition (Dual specificity protein kinase CLK3 (CLK3, Homo sapiens, UniProt P49761); enzyme activity; inhibitor; 1 µM): 8.3%

O=C(Nc1cccnn1)N1CCN([C@@H]2CCOc3cc(C(F)(F)F)ccc32)CC1
inhibition (CCR2; cell-free assay; 20 µM): -9%

CC(C)C[C@H](NC(=O)[C@H]1O[C@@H]1C(=O)O)C(=O)NCCCCN=C(N)N
inhibition (CTSB; enzyme activity; inhibitor; 500 pM): 32%

CCN(CC)CCCC[C@H](NC(=O)[C@H](CC(C)C)NC(=O)[C@H](C)NC(=O)[C@H](Cc1ccccc1)NC(=O)c1ccc(C(C)(C)C)cc1)C(=O)N[C@@H](CO)C(=O)OC
inhibition (C-X-C chemokine receptor type 2 (CXCR2, Homo sapiens, UniProt P25025); ligand displacement; radioligand; 10 µM): -12%

CC(C)N1CCC[C@H]1CNC(=O)c1cn(C2CCCC2)c(=O)c2c1c1ccccc1n2C
inhibition (Adra1a; ligand displacement; radioligand; 10 µM): 16%
